# Reference: ChEMBL document CHEMBL4513216, “Probing the Open Global Health Chemical Diversity Library for Multistage-Active Starting Points for Next-Generation Antimalarials” (ACS Infect Dis, 2020)
# Test: Toxicity liver stage against HepG2, at 10uM
# Format: cell-based
# Design: test concentration 10 uM, cell line HepG2-A16-CD81EGFP
# Conditions: human, HepG2-A16-CD81EGFP cells; read-out: INHIBITION
# Summary of the method: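 Uninfected HepG2-A16-CD81EGFP cells, 3 × 10^3 per well, 1536-well, plated on prespotted compound at 10 μM final, parasite-free screening media added to match infected plates; puromycin 10 μM positive, DMSO 0.5% negative; run in parallel with 48 h PbLuc assay at 37 °C, 5% CO2; viability by CellTiter-Glo luminescence, normalized to controls.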
structure (smiles),measurement,value
CC(=O)N1C[C@H]2CC[C@@H](C1)N(Cc1ccc(Cn3cccn3)cc1)C2,cytotoxicity at 10 µM,0.0531%
Cc1nnc2n1CCN(C(=O)c1cnc(C3CC3)s1)C2,cytotoxicity at 10 µM,-5.19%
NCc1cc(NCC(c2ccccn2)N2CCOCC2)ncn1 (stereo unspecified),cytotoxicity at 10 µM,-47.5%
Cc1ccc(CN2C[C@@H]3COC[C@@H](NS(C)(=O)=O)[C@@H]3C2)o1,cytotoxicity at 10 µM,-8.52%
CC(=O)NCCNC(=O)c1cnc(C(C)(C)C)s1,cytotoxicity at 10 µM,-2.17%
c1ccc(-c2cnc(CNC3CCc4ncnn4C3)o2)cc1 (stereo unspecified),cytotoxicity at 10 µM,-3.78%
CO[C@H]1C[C@@H](O)C12CCN(Cc1nc(C(F)(F)F)no1)CC2,cytotoxicity at 10 µM,-4.7%
Cc1cc2nc(C(C)C)cc(N3CCN(c4ccc(O)cc4)CC3)n2n1,cytotoxicity at 10 µM,10.8%
COCCN1CCN(c2ccc(CN(C)C)cn2)CC1,cytotoxicity at 10 µM,-7.41%
COc1cc2c(cc1OC)CN(Cc1ncccc1C(=O)O)CC2,cytotoxicity at 10 µM,5.31%
NC(=O)C1CCN(CCc2ccc(NCc3cccnc3)cc2)CC1,cytotoxicity at 10 µM,8.02%
COC(=O)NC1(C(=O)Nc2ccc(-c3ncc[nH]3)cc2)CCCC1,cytotoxicity at 10 µM,-14.4%
Cc1ccc(CN2C[C@H](NC(=O)c3nccn3C)[C@H]3OCCC[C@H]32)o1,cytotoxicity at 10 µM,-85%
CC(C)NC(=O)[C@@H]1C[C@@H]2CCN(Cc3ccoc3)C[C@H]2O1,cytotoxicity at 10 µM,-109%
CNC(=O)Cc1ccccc1NC(=O)NCc1ccc(SC)cc1,cytotoxicity at 10 µM,-1.88%
CCN(Cc1ccccc1)C(=O)CCN1CC(O)C1,cytotoxicity at 10 µM,7.48%
CN(C)Cc1cnc(C2CCN(C(=O)c3ccc(F)cc3)C2)[nH]1 (stereo unspecified),cytotoxicity at 10 µM,-1.92%
Cc1nc(C2(NCc3cccc(F)c3F)CCCCC2)no1,cytotoxicity at 10 µM,0.749%
CC(Cn1cncn1)NCc1nncn1C1CCCCC1 (stereo unspecified),cytotoxicity at 10 µM,-10.4%
Fc1ccc(Sc2ccccc2CNC2=NCCN2)cc1,cytotoxicity at 10 µM,18.9%
CCc1nc(C2CCCN2C(=O)c2ccc(N(C)C)nn2)no1 (stereo unspecified),cytotoxicity at 10 µM,-11.4%
CCOc1ccc(C#N)cc1NCC(=O)NC1(C#N)CCCC1,cytotoxicity at 10 µM,-30.8%
c1ccc(OCC2C[C@@H]3[C@@H](C2)OCCN3CC2CCOCC2)nc1 (stereo partly specified),cytotoxicity at 10 µM,2.75%
Cc1cc(C)n(CC2CN(CC(=O)Nc3ccncc3)CCO2)n1 (stereo unspecified),cytotoxicity at 10 µM,-3.18%
COc1cc(NC(=O)NCC2CCCO2)cc(OC)c1OC (stereo unspecified),cytotoxicity at 10 µM,-7.71%
Cn1ccc2ccc(C(=O)N3CCN(C(=O)OC(C)(C)C)CC3)cc21,cytotoxicity at 10 µM,18.1%
CN(C)CC(=O)N1CCN(C(=O)c2cccc3[nH]ncc23)CC1,cytotoxicity at 10 µM,-11.6%
Cn1cnnc1C1CCCN(C(=O)NCCc2ccccc2F)C1 (stereo unspecified),cytotoxicity at 10 µM,-1.88%
CC(Sc1n[nH]c(-c2ccc3c(c2)CCC3)n1)C(N)=O (stereo unspecified),cytotoxicity at 10 µM,-0.665%
Cc1noc(C(C)C)c1C(=O)NCc1ccc2c(c1)OCCO2,cytotoxicity at 10 µM,3.24%
CCc1ccc(S(=O)(=O)NCC2CCN(c3cnccn3)CC2)s1,cytotoxicity at 10 µM,7.69%
O=C(c1ccco1)N1C2CCC(O)(CC2)C1CO (stereo unspecified),cytotoxicity at 10 µM,6.88%
CNC(=O)c1sc2ncccc2c1C1CCN(C(=O)CCOC)C1 (stereo unspecified),cytotoxicity at 10 µM,6.42%
CC(C)Cc1noc(CC2CCS(=O)(=O)C2)n1 (stereo unspecified),cytotoxicity at 10 µM,3.03%
CCO[C@@H]1CO[C@@]2(CCCN(S(=O)(=O)c3cccnc3)C2)C1,cytotoxicity at 10 µM,-0.156%
COc1cc(C(=O)NCCc2ccc(Cl)cc2)on1,cytotoxicity at 10 µM,-0.295%
CCc1ncc(C(=O)NCCNc2ncnc3sccc23)s1,cytotoxicity at 10 µM,49.6%
O=C(O)c1csc(S(=O)(=O)N2CCN(Cc3c(F)cccc3Cl)CC2)c1,cytotoxicity at 10 µM,-2.56%
CC(NC(=O)N(C)Cc1ccsc1)c1nncn1C (stereo unspecified),cytotoxicity at 10 µM,-4.02%
COCCN(C)CCN1CC2(CCN(C3CCCNC3)CC2)OC1=O (stereo unspecified),cytotoxicity at 10 µM,2.28%
Cc1nc(CNC(=O)NC2CCN(c3ncccc3Cl)C2)oc1C (stereo unspecified),cytotoxicity at 10 µM,2.93%
CC(C)n1nc2c(cc1=O)CN(Cc1nnc(C3CC3)o1)CC2,cytotoxicity at 10 µM,-18.8%
CN(C)CCC1CCCCN1Cc1cnn(C)c1C1CC1 (stereo unspecified),cytotoxicity at 10 µM,2.84%
COC(=O)c1cc(CN2CCN(c3nc(C)cnc3C)CC2)ccc1O,cytotoxicity at 10 µM,0.171%
O=C(c1ccccc1)N1CC2(CCNC2)OCc2ccccc21 (stereo unspecified),cytotoxicity at 10 µM,13%
CCN1CCC(NC(=O)NCC(O)c2ccc(Cl)c(F)c2)CC1 (stereo unspecified),cytotoxicity at 10 µM,-3.82%
CN1CCN([C@@H]2CCN(C(N)=O)[C@H]2Cc2ccccc2)CC1,cytotoxicity at 10 µM,2.41%
c1cnc(N2CCOCC3(CCCN(Cc4cc[nH]n4)C3)C2)nc1 (stereo unspecified),cytotoxicity at 10 µM,3.35%
COC(=O)c1sccc1S(=O)(=O)NCCC(O)c1ccoc1 (stereo unspecified),cytotoxicity at 10 µM,-2.64%
Cn1ccnc1CN1CCN(CC(O)c2ccco2)CC1 (stereo unspecified),cytotoxicity at 10 µM,2.38%
Cc1noc(C2CCN(CC(=O)N3CCNC(=O)C3)CC2)n1,cytotoxicity at 10 µM,2.41%
CCn1cc(NC(=O)NCC(c2ccsc2)N(C)C)cn1 (stereo unspecified),cytotoxicity at 10 µM,-8.01%
CCn1cc(NC(=O)NCC(O)CN2CCCCC2)cn1 (stereo unspecified),cytotoxicity at 10 µM,3.75%
Cc1ccc(C(=O)N2CCN(CCC(C)(C)C)CC2)c(=O)[nH]1,cytotoxicity at 10 µM,-6.95%
CC1(CCC(=O)N2CCC(n3cc(C4(O)CCCC4)nn3)CC2)CC1,cytotoxicity at 10 µM,-7.69%
CC(NS(=O)(=O)CCc1ccccn1)c1ccccc1Br (stereo unspecified),cytotoxicity at 10 µM,-4.74%
Cc1ccc(NC(=O)Cc2c(C)nc3c(c2C)c(=O)[nH]n3C)cc1F,cytotoxicity at 10 µM,6.87%
CC(C)c1ccc(CNC(c2ccc(F)cn2)C(C)C)cc1 (stereo unspecified),cytotoxicity at 10 µM,-4.45%
Cc1cc(C(=O)NCCc2cn3nc(C)sc3n2)c(C)o1,cytotoxicity at 10 µM,5.68%
Cc1csc(CCNC(=O)NC(C)Cn2cccn2)n1 (stereo unspecified),cytotoxicity at 10 µM,-18%
Cc1c(Br)cccc1C(=O)NCC1CCCNC1 (stereo unspecified),cytotoxicity at 10 µM,19.8%
Cc1cc(C(=O)NC2CCCc3c2cnn3-c2cccc(C)c2C)[nH]n1 (stereo unspecified),cytotoxicity at 10 µM,51.4%
CCc1cccc(NC(=O)NC2CCc3nc(C)nn3C2)c1 (stereo unspecified),cytotoxicity at 10 µM,-12.5%
COCCN1CCO[C@H]2CN(Cc3cc[nH]n3)C[C@H]21,cytotoxicity at 10 µM,-105%
COCCc1noc(CN(C)C(=O)C2COc3ccccc3C2)n1 (stereo unspecified),cytotoxicity at 10 µM,8.63%
COc1ccccc1CN(CC1CCCO1)C(=O)c1ccc(F)cn1 (stereo unspecified),cytotoxicity at 10 µM,-3.85%
Cn1cc(CN2C[C@@H]3COC[C@]3(CNC(=O)c3ccsc3)C2)cn1,cytotoxicity at 10 µM,-0.0273%
COc1ccc(C2CCCN2Cc2ccc(S(=O)(=O)N(C)C)o2)cc1 (stereo unspecified),cytotoxicity at 10 µM,-5%
Cc1nc(C)n(CC2CCCCN2CC(=O)Nc2cc(C)on2)n1 (stereo unspecified),cytotoxicity at 10 µM,2.67%
NC(=O)C1CN(C(=O)Nc2ccc(SC(F)(F)F)cc2)CCO1 (stereo unspecified),cytotoxicity at 10 µM,-12.9%
CC(C)c1ccc(CC2(C)Cc3cc(CC(=O)O)ccc3O2)cc1 (stereo unspecified),cytotoxicity at 10 µM,6.65%
O=C(c1ccncc1)N1C[C@@H]2CCN(c3cccnc3)C[C@@H]2C1,cytotoxicity at 10 µM,-71.5%
COC(=O)CCN(CC1CCCO1)C(=O)CCc1ccc(OC)cc1 (stereo unspecified),cytotoxicity at 10 µM,7.39%
Cc1nc(C)n(CC(=O)N2CCCC(c3nc(C)n4c(C)csc34)C2)n1 (stereo unspecified),cytotoxicity at 10 µM,2.08%
COc1ccc(N2CCN(C(=O)CCCc3cn[nH]c3)CC2=O)cc1,cytotoxicity at 10 µM,-9.9%
CN(Cc1cc(-c2ccccc2)no1)CC1CCCN1c1cccnn1 (stereo unspecified),cytotoxicity at 10 µM,-9.09%
CO[C@@H]1CN(Cc2scnc2C)[C@@H]2CCCO[C@@H]21,cytotoxicity at 10 µM,-6.34%
COc1ccccc1CNC(=O)C1=NN(c2ccc(C)cc2)C(=O)CN1,cytotoxicity at 10 µM,25.1%
CS(=O)(=O)N1CCCC12CCCN(C(=O)c1ccncc1)C2 (stereo unspecified),cytotoxicity at 10 µM,-159%
O=C(c1ccc(F)c(F)c1)N1CCN2CCCC2C1 (stereo unspecified),cytotoxicity at 10 µM,-7.09%
Cc1nc(O)cc(CCNc2nccc(CCC(F)(F)F)n2)n1,cytotoxicity at 10 µM,-149%
